Where “and” joins values, the source holds several entries; their conditions need not be identical. Identical values can stand only once. Calls of active or inactive are those of the source. The calls are words filed in the database; no cut-off is given here.
Tests used:
Mus musculus [1] = experiment: Anticonvulsant activity in mice through seizures induced by subcutaneous pentylenetetrazole (scPTZ) tests after ip administration at a concentration of 300 mg/kg after 30 min; Active; assay type: functional, organism-based; parameters: dose 300 mg/kg
Rattus norvegicus [2] = experiment: Anticonvulsant activity was measured in rats through seizures induced by maximal electroshock (MES) tests by oral administration of drug at a concentration of 30 mg/kg after 2 hours.; assay type: functional
In short: (§1)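 Rats given a single oral dose of 30 or 50 mg/kg, depending on compound; MES protection scored at 15, 30, 60, 120 and 240 min. Activity graded by fraction of animals protected (0-25%, 25-50%, 50-75%, 75-100%); neurotoxicity monitored at the same time points.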

Rattus norvegicus [3] = experiment: Anticonvulsant activity was measured in rats through seizures induced by maximal electroshock (MES) tests by oral administration of drug after 4 hours.; assay type: functional; in short: as §1
Mus musculus [4] = experiment: Neurotoxicity by rotarod test after intraperitoneal administration at a concentration of 300 mg/kg after 4 hours; Active; assay type: functional, organism-based; parameters: dose 300 mg/kg
Rattus norvegicus [5] = experiment: Anticonvulsant activity was measured in rats through seizures induced by maximal electroshock (MES) tests by oral administration of drug at a concentration of 30 mg/kg after 15 minutes.; assay type: functional; in short: as §1
Mus musculus [6] = experiment: Neurotoxicity by rotarod test after intraperitoneal administration at a concentration of 300 mg/kg after 30 minutes; Active; assay type: functional, organism-based; parameters: dose 300 mg/kg
Rattus norvegicus [7] = experiment: Anticonvulsant activity in rats through seizures induced by maximal electroshock (MES) tests after oral administration at a concentration of 30 mg/kg after 1 hour.; assay type: functional; in short: as §1
Mus musculus [8] = experiment: Anticonvulsant activity in mice through seizures induced by maximal electroshock (MES) tests after ip administration at a concentration of 300 mg/kg after 4 hours; Active; assay type: functional, organism-based; parameters: dose 300 mg/kg
Rattus norvegicus [9] = experiment: Anticonvulsant activity was measured in rats through seizures induced by maximal electroshock (MES) tests by oral administration of drug at a concentration of 30 mg/kg after 30 minutes.; assay type: functional; in short: as §1
Mus musculus [10] = experiment: Anticonvulsant activity in mice through seizures induced by sc pentylenetetrazole (intraperitoneal administration at a concentration of 300 mg/kg after 4 hours; Inactive; assay type: functional, organism-based; parameters: dose 300 mg/kg
Mus musculus [11] = experiment: Anticonvulsant activity in mice through seizures induced by maximal electroshock (MES) tests after ip administration at a concentration of 100 mg/kg after 30 min; Active; assay type: functional, organism-based; parameters: dose 100 mg/kg
Rattus norvegicus [12] = experiment: (§2) Toxicity screening in rats dosed orally with the compound; No toxicity; assay type: functional, organism-based
In short: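 Rats given a single oral dose of 30 or 50 mg/kg, depending on compound. Minimal neurotoxicity was scored at 15, 30, 60, 120 and 240 min after dosing, alongside the MES test. Scores are graded by the percentage of animals affected.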

Mus musculus [13] = species on record: Mus musculus; experiment: Current response was measured on 1 uM GABA at 30 uM concentration on 6 isolated mouse cortical neurons.; assay type: functional
Mus musculus [14] = experiment: Anticonvulsant activity in mice through seizures induced by sc pentylenetetrazole (intraperitoneal administration at a concentration of 300 mg/kg after 30 min; active; assay type: functional, organism-based; parameters: dose 300 mg/kg
Mus musculus [15] = experiment: Neurotoxicity by rotarod test after intraperitoneal administration at a concentration of 300 mg/kg after 30 minutes; Inactive; assay type: functional, organism-based; parameters: dose 300 mg/kg
Mus musculus [16] = species on record: Mus musculus; experiment: Current response was measured on 100 uM kainate at 100 uM concentration on 7 isolated mouse cortical neurons.; assay type: functional
In short: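 Cultured mouse fetal cortical neurons, whole-cell clamped at -60 mV and 23 °C. Bath had 1 µM glycine, 10 µM picrotoxin, strychnine and tetrodotoxin. Currents evoked by 100 µM kainate pulses with and without 100 µM compound via rapid perfusion; expressed as % of control, mean ± SEM, Student's t-test.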

Rattus norvegicus [17] = experiment: Effective dose required to assure anticonvulsant protection in 50% of rats dosed orally by MES test.; assay type: functional; conditions: po
In short: (§3)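 Rats dosed orally; ED50 is the dose giving anticonvulsant protection in 50% of animals in the MES or scPtz test. TD50 is the minimal neurotoxic dose in 50% of animals. Time to peak effect was also determined.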

Mus musculus [18] = experiment: Anticonvulsant activity in mice through seizures induced by subcutaneous pentylenetetrazole (scPTZ) tests after ip administration at a concentration of 300 mg/kg after 4 hours; active; assay type: functional, organism-based; parameters: dose 300 mg/kg
Rattus norvegicus [19] = experiment: Anticonvulsant activity was measured in rats through seizures induced by maximal electroshock (MES) tests by oral administration of drug after 15 minutes.; assay type: functional; in short: as §1
Mus musculus [20] = species on record: Mus musculus; experiment: Current response was measured from -60 mV depolarizing voltage steps at 100 uM concentration on 3 N1E-115 neuroblastoma cells.; assay type: functional
In short: (§4)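 Differentiated N1E-115 cells (3-5 days in 2.5% FCS, 2% DMSO), whole-cell clamped at -70 mV at room temperature. Bath had Cd2+ and TEA to block Ca2+ and K+ channels. Na+ currents evoked by steps from -80 to +60 mV after 90 ms prepulses to -90 or -60 mV, measured 1-2 min into compound exposure; reported as % of control.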

[21] = dose eliciting minimal neurological toxicity in 50% of animals.; assay type: organism-based; conditions: rat, in vivo
Mus musculus [22] = species on record: Mus musculus; experiment: Current response was measured on 1 uM GABA at 10 uM concentration on 5 isolated mouse cortical neurons.; assay type: functional
Rattus norvegicus [23] = experiment: Effective dose required to assure anticonvulsant protection in 50% of rats dosed orally by scPTZ test.; assay type: functional; conditions: po; in short: as §3
Rattus norvegicus [24] = experiment: Anticonvulsant activity was measured in rats through seizures induced by maximal electroshock (MES) tests by oral administration of drug after 2 hours.; assay type: functional; in short: as §1
Rattus norvegicus [25] = experiment: as §2; assay type: organism-based; conditions: in vivo, po
Mus musculus [26] = experiment: Neurotoxicity determined by rotarod test after intraperitoneal administration at a concentration of 300 mg/kg after 4 hours; Inactive; assay type: functional, organism-based; parameters: dose 300 mg/kg
Mus musculus [27] = species on record: Mus musculus; experiment: Current response was measured from -90 mV depolarizing voltage steps at 100 uM concentration on 5 N1E-115 neuroblastoma cells.; assay type: functional; in short: as §4
Rattus norvegicus [28] = experiment: Anticonvulsant activity was measured in rats through seizures induced by maximal electroshock (MES) tests by oral administration of drug after 30 minutes.; assay type: functional; in short: as §1
Mus musculus [29] = experiment: Anticonvulsant activity in mice through seizures induced by maximal electroshock (MES) tests after ip administration at a concentration of 300 mg/kg after 4 hours; Inactive; assay type: functional, organism-based; parameters: dose 300 mg/kg
Rattus norvegicus [30] = experiment: Anticonvulsant activity was measured in rats through seizures induced by maximal electroshock (MES) tests by oral administration of drug after 1 hour.; assay type: functional; in short: as §1
Mus musculus [31] = experiment: Anticonvulsant activity in mice through seizures induced by maximal electroshock (MES) tests after ip administration at a concentration of 100 mg/kg after 30 min; active; assay type: functional, organism-based; parameters: dose 100 mg/kg
Mus musculus [32] = species on record: Mus musculus; experiment: Current response was measured on 1 uM GABA at 100 uM concentration on 10 isolated mouse cortical neurons.; assay type: functional

Nc1cccc(N2C(=O)c3ccccc3C2=O)c1
Activity (Mus musculus [1]): Active
Activity in animals (Rattus norvegicus [2]): 75%
Activity in animals (Rattus norvegicus [3]): 100%
Activity (Mus musculus [4]): Active
Activity in animals (Rattus norvegicus [5]): 50%
Activity (Mus musculus [6]): Active
Activity in animals (Rattus norvegicus [7]): 75%
Activity (Mus musculus [8]): Active
Activity in animals (Rattus norvegicus [9]): 100%
Activity (Mus musculus [10]): inactive
Activity (Mus musculus [11]): Active
Toxicity (Rattus norvegicus [12]): Not toxic

Nc1ccc(N2C(=O)c3ccccc3C2=O)c(Cl)c1
Response (Mus musculus [13]): 142%
Activity (Mus musculus [14]): Active
Activity (Mus musculus [15]): inactive
Activity in animals (Rattus norvegicus [3]): 100%
Response (Mus musculus [16]): 74%
ED50 (Rattus norvegicus [17]): 5.7 mg/kg
Activity (Mus musculus [18]): Active
Activity in animals (Rattus norvegicus [19]): 75%
Response (Mus musculus [20]): 49%
TD50 [21]: > 500 mg/kg
Response (Mus musculus [22]): 174% and 99%
ED50 (Rattus norvegicus [23]): > 250 mg/kg
Activity in animals (Rattus norvegicus [24]): 100%
Toxicity (Rattus norvegicus [25]): No toxicity
Activity (Mus musculus [26]): inactive
Response (Mus musculus [27]): 62%
Activity in animals (Rattus norvegicus [28]): 100%
Activity (Mus musculus [29]): inactive
Activity in animals (Rattus norvegicus [30]): 100%
Activity (Mus musculus [31]): Active
Response (Mus musculus [32]): 118%
